Values after ≈ are worked out from the molar mass of the structure shown.
Experiments:
Cryptococcus neoformans = test: Antifungal activity against Cryptococcus neoformans ATCC 32045 after 48 hrs by standard microdilution broth technique; type: functional; conditions: ATCC 32045, 48 h
How it was run: (§1)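 Broth microdilution MIC in 50 μl total volume. C. albicans ATCC 44506 grown in Sabouraud dextrose broth at 37° for 24 h; Cr. neoformans ATCC 32045 in Emmon's modification of Sabouraud dextrose broth at 37° for 48 h. MIC taken as lowest drug concentration giving complete growth inhibition.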

Candida albicans = test: Antifungal activity against Candida albicans ATCC 44506 after 24 hrs by standard microdilution broth technique; type: functional; conditions: ATCC 44506, 24 h; how it was run: as §1
A549 = test: Cytotoxicity against human A549 cells by MTT assay; type: functional, cell-based
P388 = test: Cytotoxicity against mouse P388 cells by MTT assay; type: functional, cell-based
[1] = Displacement of [125I]angiotensin 2 from angiotensin 2 receptor in rat aorta smooth muscle cell membrane by genesys gamma counting
How it was run: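 Duplicate tubes: 0.88 nM (final) [125I]angiotensin II, membranes 75–125 μg/ml protein, 3 h at 25°; nonspecific with 1 μM unlabeled angiotensin II. GF/C filtration, gamma counting, nonlinear regression.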

| MIC (Cryptococcus neoformans) [µg/mL] | MIC (Candida albicans) [µg/mL] | IC50 [1] [µM] | Structure (SMILES) | IC50 (A549) [µg/mL] | IC50 (P388) [µg/mL] |
| --- | --- | --- | --- | --- | --- |
| 25 (≈ 90.4 µM) | 25 (≈ 90.4 µM) | – | CC1=CC(=O)CC(C)(CC[C@]2(C)C(C)=CCC[C@H]2C)O1 (some centres undefined) [SOLLASIN E] | – | – |
| 31.2 (≈ 93.8 µM) | 125 (≈ 376 µM) | – | CC1=CCC[C@@H](C)[C@]1(C)CC/C(C)=C/C(=O)N[C@@H]1CCCNC1=O [SOLLASIN B] | 17 (≈ 51.1 µM) | 6 (≈ 18 µM) |
| – | – | 42 | COc1cc(/C=C(\C)CC[C@]2(C)C(C)=CCC[C@H]2C)oc(=O)c1 [SOLLASIN D] | 11.3 (≈ 35.7 µM) | 5.5 (≈ 17.4 µM) |
| 15.6 (≈ 45 µM) | 31.2 (≈ 90 µM) | 63 | CC1=CCC[C@@H](C)[C@]1(C)CC/C(C)=C/C(=O)N[C@@H]1CCCCNC1=O [SOLLASIN C] | 11 (≈ 31.7 µM) | 8.4 (≈ 24.2 µM) |

Source: ChEMBL document CHEMBL1147350, “Sesquiterpene-derived metabolites from the deep water marine sponge Poecillastra sollasi” (J Nat Prod, 1993)
